Bioassay records deposited in PubChem by several laboratories.
hiPSC survival: increases survival of single human iPS cells. survival enhancement, % at 20 µM. hiPSC single-cell survival, ATPlite luminescence; 100% = ROCK inhibitor wells, 0% = DMSO. 0.044% of 360,000 active. AID 602274; in the data active = survival enhancement above about 18%;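 also: cells exposed to compounds for 16 hours before the ATP read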
TAG inh: inhibitors of triacylglycerol accumulation; 0.66% of 230,000 active; AID 651582; inhibition, % at 12.5 µM; H9c2 cells, Nile Red lipid (TAG) fluorescence; cells loaded with 200 µM oleic acid;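 active = pattern-corrected inhibition of lipid staining of at least 50% with the nuclear-stain viability signal not falling by more than 50%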;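 also: 0% = DMSO wells and 100% = triacsin C control wells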
Rev-erbA mod: modulates human Rev-erb alpha binding to DNA; P20393; AID 1259318; Rev-erbα–FITC-DNA binding, fluorescence polarization, 90 min; 0.79% of 370,000 active; activity, % at 10 µM;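 active = activity above about 14%, limit read from the data; passing the limit was not always enough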;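 also: 0% = DMSO wells with 35 nM protein and 100% = DMSO wells with 750 nM protein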
Target sequence (P20393 whole entry, looked up): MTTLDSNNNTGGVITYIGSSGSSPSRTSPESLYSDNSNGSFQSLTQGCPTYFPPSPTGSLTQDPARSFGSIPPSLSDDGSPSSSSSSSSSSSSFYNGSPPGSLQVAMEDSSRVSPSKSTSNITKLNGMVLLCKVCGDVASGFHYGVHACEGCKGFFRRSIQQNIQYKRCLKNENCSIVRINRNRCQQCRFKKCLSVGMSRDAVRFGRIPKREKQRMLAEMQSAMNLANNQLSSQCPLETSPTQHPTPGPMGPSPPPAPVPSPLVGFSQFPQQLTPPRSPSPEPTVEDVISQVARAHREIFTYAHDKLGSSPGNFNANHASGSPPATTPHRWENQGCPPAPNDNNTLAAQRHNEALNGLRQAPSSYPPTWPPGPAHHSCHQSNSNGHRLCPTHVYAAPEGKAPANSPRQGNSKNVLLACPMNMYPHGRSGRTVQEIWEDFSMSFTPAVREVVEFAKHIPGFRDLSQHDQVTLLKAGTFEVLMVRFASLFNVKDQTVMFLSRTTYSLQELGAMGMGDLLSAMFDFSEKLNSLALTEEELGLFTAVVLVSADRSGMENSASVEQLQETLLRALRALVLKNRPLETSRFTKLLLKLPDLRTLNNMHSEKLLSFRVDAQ
MIN6 prolif: inducers of beta-cell replication in MIN6 cells; AID 2380; 0.29% of 330,000 active; MIN6 cells proliferation, ATPlite luminescence, 48 h; cells starved in 0.2% serum; 100% = growth in 10% serum; proliferation, % at 10 µM;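 active = compounds whose signal lies at least 3.5 SD above the mean of all wells on their plate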;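 also: 0% = DMSO-treated cells in low-serum medium and 100% = 10% serum control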
PG9 Ab binder: PG9 antibody binding by small molecule. TR-FRET gp120-PG9 antibody binding. inhibition, % at 6.7 µM. 0.43% of 360,000 active. AID 624416; in the data active = inhibition above about 8.5%
T cruzi inh: T. cruzi replication inhibition | 1.4% of 300,000 active | T. cruzi beta-gal in NIH3T3, luminescence, 90 h | inhibition, % (test concentration not listed);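 active = mean inhibition across valid replicates above about 55%, limit read from the data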;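 also: signal also drops with host cell toxicity which is not excluded here; 0% = plate median of DMSO wells and 100% = zero luminescence signal; higher percent means less beta-gal luminescence so fewer parasites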
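Incubation – ≥90 h infection period, 3 h prior cell attachment · System – NIH/3T3 fibroblasts plus reporter T. cruzi · Doses – compound pinned at 50 nL/well, DMSO · Read-out basis – percent inhibition of parasite-derived β-gal signal · Signal – luminescent β-galactosidase signal after 60 min lysis · Also added – 5000 T. cruzi trypomastigotes/well · Medium – Low-serum DMEM with 2% FBS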
PG9 binder conf: PG9 antibody binding, confirmed. shares compounds with PG9 Ab binder. TR-FRET PG9 antibody binding, biochemical. inhibition, % at 6.7 µM. 90% of 1,500 active. AID 651571; in the data active = inhibition above about 9%
PGV04 counter: binds control antibody PGV04 in PG9 binder counter-screen. shares compounds with PG9 Ab binder. TR-FRET PGV04 antibody-gp120 binding, biochemical. inhibition, % at 6.7 µM. 95% of 1,500 active; in the data active = inhibition above about 9.5%
PG9 binder DR: small molecules binding HIV-1 gp120 antibody PG9 | shares compounds with PG9 Ab binder | AID 651848 | TR-FRET PG9 antibody-gp120 binding inhibition | IC50, µM | 95 tested, under 10 active; in the data active = IC50 below about 10 µM
PGV04 DR counter: PGV04 binding, dose response counter-screen | 20% of 95 active | shares compounds with PG9 Ab binder | IC50, µM | AID 651937 | TR-FRET binding to control antibody PGV04
PG126 binding DR: binds control antibody PG126 in PG9 counter-screen | shares compounds with PG9 Ab binder | AID 651939 | TR-FRET binding to antibody PG126, counterscreen | 20% of 95 active | IC50, µM
* marks the source's active call; other numbers are inactive results; i = inactive; · = no result shown. A selection: hits, their analogues and other compounds. The true share with any hit is near 2.9%. Rule as the data show it, unless noted: active = IC50 below about 9 µM; inactive = the rest.

SMILES	hiPSC survival	TAG inh	Rev-erbA mod	MIN6 prolif	PG9 Ab binder	T cruzi inh	PG9 binder conf	PGV04 counter	others
COc1cccc2c(N/N=C/c3ccc(O)c(O)c3)cc(C)nc12	-0.2	-6.7	1.3	-3.9	-6.0	1.5	·	·
CCN(CC)CCCN1C(=O)C(=O)/C(=C(/O)c2ccc(Cl)cc2)C1c1ccccn1 (stereo unspecified)	1.5	-11.2	-3.9	-1.8	9.0*	-7.9	13.2*	16.2*
O=C(Nc1ccc(N2C(=O)C3CCCCC3C2=O)cc1Cl)c1cccs1 (stereo unspecified)	-0.1	-3.8	8.3	-1.1	18.2*	7.0	30.1*	45.7*
Cn1c(CNC(=O)C2CCCCC2)cc2cc(Cl)ccc21	0.3	15.6	4.7	-3.6	19.5*	2.3	22.3*	34.2*
O=C(Nc1cccc(Cl)c1)Nc1c[nH]c(=O)[nH]c1=O	-0.4	·	-4.4	-3.6	-0.2	-1.3	·	·
CCn1c(=N)n(CC(=O)c2cccc([N+](=O)[O-])c2)c2ccccc21	-1.6	31.0	4.1	2.4	-1.2	0.5	·	·
Cc1ccc(C(=O)C2=C(O)C(=O)N(Cc3cccnc3)C2c2ccc(Cl)cc2)o1 (stereo unspecified)	-0.3	·	-0.7	0.0	19.1*	3.2	26.8*	35.8*
O=C(c1cc([N+](=O)[O-])ccc1N1CCOCC1)N1CCN(c2ccc([N+](=O)[O-])cc2)CC1	-0.2	-17.6	3.2	1.5	18.0*	16.9	7.1	7.1	PG9 binder DR=>67;PGV04 DR counter=>67;PG126 binding DR=>67
Cc1cc2n(n1)C(c1cn(-c3ccccc3)nc1C)Nc1c(C)cccc1-2 (stereo unspecified)	3.2	·	9.7	-1.7	15.1*	1.2	15.3*	22.1*
O=C(Nc1cc(C(F)(F)F)ccc1N1CCOCC1)c1cccs1	-0.6	8.4	4.1	1.9	0.3	-2.3	·	·
CCOc1ccc(C2C(C(=O)c3ccc(C)o3)=C(O)C(=O)N2Cc2cccnc2)cc1 (stereo unspecified)	-0.2	·	-2.0	0.2	22.6*	4.5	35.4*	41.4*
CCN(CCCNC(=O)CCn1c(=S)[nH]c2cc3c(cc2c1=O)OCO3)c1cccc(C)c1	-0.2	·	-0.9	-2.4	10.1*	31.9	11.6*	14.2*
O=c1[nH]ncc(NCCc2ccccc2)c1Cl	1.9	6.7	-5.0	-2.9	0.8	-13.2	·	·
O=C(O)CSc1ncnc2sc3c(c12)CCCC3	-0.5	-5.9	2.2	1.7	2.7	-4.2	·	·
CC(C)(C)c1ccc(C(=O)Nc2ccc(Cl)cc2)cc1	-2.5	·	-4.0	-2.1	8.6*	6.1	15.7*	17.8*
CC(C)C(NC(=O)c1ccco1)C(=O)NCc1ccc(C(=O)O)cc1 (stereo unspecified)	0.8	·	-4.5	0.0	0.3	-7.9	·	·
CCN1CCN(S(=O)(=O)c2ccc(Cl)c(C(=O)N(CC)CC(=O)Nc3ccc(OC)cc3)c2)CC1	-0.5	18.5	-1.8	-3.5	-1.5	-2.5	·	·
CC(=O)c1ccc(NC(=O)CSc2ccc(-c3ccc4c(c3)OCO4)nn2)cc1	0.4	·	13.7	0.0	10.2*	-4.6	15.4*	29.1*
Cc1ccc(CSCC(=O)Nc2cc(S(=O)(=O)N3CCOCC3)ccc2OCC(F)(F)F)cc1	3.7	8.6	4.7	·	0.9	·	·	·
COC(=O)c1sccc1NC(=O)CN(C)NS(=O)(=O)c1ccc([N+](=O)[O-])cc1	-0.4	13.4	0.5	-2.3	1.0	16.3	·	·
COCCCN1C(=O)C(=O)/C(=C(/O)c2ccc(OC(C)C)cc2)C1c1cccnc1 (stereo unspecified)	2.4	·	0.1	0.6	10.4*	-8.2	14.5*	18.8*
COc1ccccc1NC(=O)N(C)C[C@@H]1OCc2ccccc2-c2c(n(C)c3ccccc23)C(=O)N([C@H](C)CO)C[C@@H]1C	0.0	5.1	-1.5	·	-1.9	·	·	·
O=C1c2[nH]nc(-c3ccccc3O)c2C(c2cccc(Cl)c2)N1CC1CCCO1 (stereo unspecified)	-0.5	·	-0.3	-4.6	8.6*	3.6	25.3*	18.9*	PG9 binder DR=>67;PGV04 DR counter=>67;PG126 binding DR=>67
CCOc1ccc(S(=O)(=O)N(C)C)cc1-c1nc2c(C(C)(C)C)nn(C)c2c(=O)[nH]1	12.9	·	1.9	0.9	1.5	17.8	·	·
Cc1cccc(NC(=O)c2cnn3ccccc23)c1C	-0.2	3.1	-2.9	-2.9	11.2*	-7.8	0.9	3.6
SMILES	hiPSC survival	TAG inh	Rev-erbA mod	MIN6 prolif	PG9 Ab binder	T cruzi inh	PG9 binder conf	PGV04 counter	others
CCN1C(=C(C#N)C#N)C=Cc2cc(C)ccc21	-0.3	-5.5	-3.3	0.9	22.8*	11.0	20.1*	31.4*
Clc1ccc(-c2cnc3n2CCC3)cc1	2.7	·	5.9	-2.5	-0.8	-9.6	·	·
O=C(Nc1ncc(S(=O)(=O)c2ccc([N+](=O)[O-])cc2)s1)c1cccnc1	-0.6	13.2	-4.5	-4.2	-0.3	10.1	·	·
COCC(=O)N1CCC(Oc2ccc(C(=O)N(C)C3CCCCC3)cc2)CC1	-0.7	·	5.9	2.2	-0.2	-7.1	·	·
CCC1(C)Cc2ccccc2-c2nc(SC)[nH]c(=O)c21 (stereo unspecified)	-0.5	·	1.4	-4.3	13.1*	-5.1	9.4*	8.6	PG9 binder DR=>67.1;PGV04 DR counter=>67.1;PG126 binding DR=>67.1
O=S1(=O)CCOC[C@H](CC2CCCCC2)N1Cc1cccc(F)c1	3.6	1.6	7.0	-4.8	2.2	15.0	·	·
CSc1ncccc1C(=O)OCC(=O)Nc1ccc(Cl)cn1	-2.7	-19.2	-3.1	-2.1	17.0*	·	9.9*	14.7*
CCN=C1SC(C(N)=O)CC(=O)N1CC (stereo unspecified)	-1.9	1.0	-5.6	1.0	9.0*	-2.4	-0.9	17.8*
COc1ccc(C2CC(c3ccccc3)Nc3nc(NC(=O)c4ccco4)nn32)cc1 (stereo unspecified)	2.4	·	0.2	-2.6	0.0	10.0	·	·
CCc1nc(N)c(C#N)c(-c2cccnc2)c1C	3.2	·	-2.1	6.5	0.9	3.4	·	·
CC(C)C[C@@H](CN(N=O)[C@@H](Cc1ccccc1)CN(C)N=O)N(CCc1ccccc1)N=O	0.3	4.4	5.9	-4.5	0.7	20.8	·	·
